In the library only some 2.3% were active in any assay of this set; here they are far more common.
TRPC4 inh: blocks the mouse TRPC4 cation channel; Q9QUQ5; HEK293 TRPC4beta/mu-opioid, DAMGO-evoked Fluo4 calcium flux; stronger effect = lower value; B-score at 10 µM; 300,000 tested, 0.39% active; AID 2247;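 active = B-score over 3 SD under the library average, no early fluorescence shift, positive overall ratio signal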
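Assay system: HEK293 cells with stable TRPC4beta plus mu-opioid receptor expression; Probe or stimulus: DAMGO in two steps, submaximal then maximal; Dosing: single-point compound dosing; Measured by: Fluo4 calcium-dye fluorescence, kinetic read; Read-out basis: B score from integrated Fluo4 fluorescence ratio.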
TRPC4 potent: allosteric potentiators of mouse TRPC4 channel | Q9QUQ5 | HEK293 TRPC4beta/mu-opioid, DAMGO EC20, Fluo-4 Ca2+ flux; stronger effect = higher value | B-score at 10 µM | 310,000 tested, 0.42% active | AID 2227;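 active = B-score of calcium response area above 5 SD of library B-scores, with initial fluorescence ratio within 5 SD of library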
TRPC6 inhibitor: blocks the mouse TRPC6 cation channel | HEK293-TRPC6, membrane potential dye, ACh-evoked depolarization; stronger effect = lower value | AID 2553 | B-score at 10 µM | Q61143 | 310,000 tested, 1.1% active;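 active = B-score under library mean minus 3 SD, initial fluorescence not abnormally high, positive integrated signal ratio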;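 also: B-score derived from integrated fluorescence ratio over the kinetic read; more negative B-score means stronger inhibition of depolarization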
Target sequence (Q61143 whole entry, looked up): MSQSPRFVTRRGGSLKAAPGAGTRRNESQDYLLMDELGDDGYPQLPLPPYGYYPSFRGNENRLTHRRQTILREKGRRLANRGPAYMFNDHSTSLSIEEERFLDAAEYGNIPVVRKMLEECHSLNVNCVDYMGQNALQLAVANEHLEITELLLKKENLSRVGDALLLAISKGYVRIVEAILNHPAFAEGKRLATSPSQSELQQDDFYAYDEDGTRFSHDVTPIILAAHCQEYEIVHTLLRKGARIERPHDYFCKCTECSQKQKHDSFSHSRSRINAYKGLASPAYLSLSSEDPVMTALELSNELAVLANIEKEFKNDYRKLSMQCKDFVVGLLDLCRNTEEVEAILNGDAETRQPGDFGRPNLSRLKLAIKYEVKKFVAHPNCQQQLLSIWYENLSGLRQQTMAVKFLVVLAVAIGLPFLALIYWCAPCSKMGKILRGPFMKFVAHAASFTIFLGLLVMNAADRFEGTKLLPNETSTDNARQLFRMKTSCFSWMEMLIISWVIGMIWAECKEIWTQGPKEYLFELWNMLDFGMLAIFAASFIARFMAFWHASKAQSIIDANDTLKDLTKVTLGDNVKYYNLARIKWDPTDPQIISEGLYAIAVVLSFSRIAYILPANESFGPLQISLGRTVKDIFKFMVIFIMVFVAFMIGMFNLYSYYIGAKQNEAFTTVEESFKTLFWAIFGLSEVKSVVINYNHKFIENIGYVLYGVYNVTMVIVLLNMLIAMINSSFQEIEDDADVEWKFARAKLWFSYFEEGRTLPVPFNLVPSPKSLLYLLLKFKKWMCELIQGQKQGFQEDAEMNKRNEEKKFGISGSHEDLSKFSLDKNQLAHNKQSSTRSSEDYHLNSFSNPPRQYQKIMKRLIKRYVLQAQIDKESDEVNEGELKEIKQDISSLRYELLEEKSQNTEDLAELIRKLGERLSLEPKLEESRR
TRPC4 act: activators of mouse TRPC4 channel. AID 2237. B-score at 10 µM. HEK293 TRPC4beta/mu-opioid, Fluo4 calcium fluorescence; stronger effect = higher value. Q9QUQ5. 310,000 tested, 0.49% active;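 active = B-score above 5 SD of library B-scores, and initial fluorescence ratio not above library mean plus 5 SD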;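 also: positive B-score marks a calcium rise read as TRPC4 activation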
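Assay system: HEK293 stable line with TRPC4beta plus mu-opioid receptor; schedule: 45 min room-temperature Fluo4 loading, 110 s read; technique: kinetic Fluo4 calcium fluorescence; evaluation: integrated baseline-normalised fluorescence ratio, converted to per-well B score; controls: buffer (low) and maximal DAMGO (high)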
TRPC6 activator: activates the mouse TRPC6 cation channel. HEK293-TRPC6 membrane potential dye fluorescence; stronger effect = higher value. 310,000 tested, 0.13% active. B-score at 10 µM. Q61143. AID 2550;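 active = B-score of the integrated fluorescence ratio above library mean plus 3 SD, and starting fluorescence ratio within library mean plus 5 SD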;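 also: higher score means more depolarization so channel activation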
TRPC4 sel inh 2: second selectivity test of TRPC6 inhibitors: effect on mouse TRPC4 | shares compounds with TRPC6 inhibitor | HEK293 TRPC4/MOR, membrane potential dye fluorescence; channel activated by saturating DAMGO dose | 920 tested, 42% active | AID 2776 | inhibition, % at 10 µM;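 active = compounds whose fluorescence signal differed from control wells by over 3 SD, either direction, in both duplicate plates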
TRPC4 spec: mouse TRPC4 off-target activity of TRPC6 inhibitors | shares compounds with TRPC6 inhibitor | HEK293 TRPC4/mu-opioid, membrane potential fluorescence | activity change, negative = inhibition, % at 10 µM | 920 tested, 61% active | AID 2777;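 active = rise or fall in signal beyond 3 SD of buffer-only wells in both replicate plates, either sign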;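 also: integrated kinetic ratio of fluorescence range over baseline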
HEK293 MPD ctr 2-1: second check of TRPC6 inhibitor effects in parental HEK293 cells. signal change vs control, % at 10 µM. shares compounds with TRPC6 inhibitor. 920 tested, 31% active. parental HEK293 membrane potential dye fluorescence; maximal acetylcholine challenge after compound addition;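 active = membrane potential signal moving either way by over 3 SD of the maximum-effect control, in both duplicate plates, meaning non-specific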
HEK293 MPD ctr-1: parental HEK293 nonspecific activity of TRPC6 inhibitors | parental HEK293 membrane potential dye fluorescence | 920 tested, 60% active | membrane potential signal change, % at 10 µM | shares compounds with TRPC6 inhibitor;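 active = membrane potential signal shifting up or down by more than 3 SD of buffer-only wells, on both duplicate plates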
HEK293 MPD ctr-2: parental HEK293 nonspecific activity of TRPC6 modulators | 2,400 tested, 51% active | membrane potential signal change, % at 10 µM | membrane potential dye fluorescence | shares compounds with TRPC6 inhibitor;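 active = membrane potential signal moves up or down beyond 5 SD from buffer-only wells, on both duplicate plates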
HEK293 MPD ctr 2-2: second check of TRPC6 modulator effects in parental HEK293 cells | shares compounds with TRPC6 inhibitor | membrane potential dye fluorescence; after compound, maximal acetylcholine stimulation | inhibition, % at 10 µM | 2,400 tested, 14% active;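 active = membrane potential signal drops by more than 5 SD from the mean control signal, in both duplicate plates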
TRPC4 ctr mod: mouse TRPC4 off-target activity of TRPC6 modulators; shares compounds with TRPC6 inhibitor; HEK293 TRPC4/mu-opioid, membrane potential fluorescence; percent change from control (negative = decrease, positive = increase), % at 10 µM; 2,400 tested, 69% active;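 active = membrane potential signal moved up or down beyond 5 SD of buffer control wells, in both duplicate plates, actives on both sides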
TRPC4 ctr inh 2: mouse TRPC4 off-target activity of TRPC6 modulators, second screen; shares compounds with TRPC6 inhibitor; HEK293 TRPC4/mu-opioid, membrane potential dye fluorescence; stimulated with maximal-effect DAMGO; inhibition, % at 10 µM; 2,400 tested, 55% active;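 active = drop in membrane potential signal beyond 5 SD of the control wells in both duplicate plates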;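 also: TRPC4 counter screen for TRPC6 hits run under conditions tuned for TRPC6 not TRPC4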
TRPC6 block conf: confirmation of mouse TRPC6 inhibitors; 3,300 tested, 43% active; inhibition, % at 10 µM; HEK293-TRPC6, membrane potential dye, ACh-evoked depolarization; shares compounds with TRPC6 inhibitor; AID 488960;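 active = fluorescence ratio falls more than 5 SD below the full-stimulation control mean, in both duplicate runs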;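 also: integrated fluorescence ratio of peak minus minimum over baseline after agonist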
TRPC6 act confirm: confirmation of mouse TRPC6 activators; shares compounds with TRPC6 inhibitor; HEK293-TRPC6 membrane potential dye fluorescence, FDSS; activation, % at 10 µM; 2,800 tested, 11% active; AID 488961;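 active = ratio signal rise beyond 5 SD above unstimulated control wells' mean, seen in both duplicate runs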
Of the large screens only hits and unclear results are named; the others gave an inactive call (follow-up assays come after a bar, where shown).

CN(C)CCOC1c2ccccc2C=Cc2ccccc21	TRPC6 inhibitor -5.5 | HEK293 MPD ctr-2 124% | HEK293 MPD ctr 2-2 84% | TRPC4 ctr mod 22% | TRPC4 ctr inh 2 42% | TRPC6 block conf 68%
C/C(=N\Nc1ccc2nncn2n1)c1ccco1	none
CCC(C)NC(=O)[C@@H]1CSC2c3ccccc3C(=O)N21 (stereo not given in full)	none
O=C(Nc1ccncc1)Nc1ccncc1	TRPC6 inhibitor -7.47 | HEK293 MPD ctr-2 -309.5% | HEK293 MPD ctr 2-2 69.5% | TRPC4 ctr mod -50.5% | TRPC4 ctr inh 2 37.5% | TRPC6 block conf inactive | TRPC6 act confirm inactive
COc1cc(Nc2c3c(nc4ccccc24)CCCC3)cc(OC)c1OC	TRPC6 inhibitor -6.1 | HEK293 MPD ctr-2 -96% | HEK293 MPD ctr 2-2 inactive | TRPC4 ctr mod -20% | TRPC4 ctr inh 2 38% | TRPC6 block conf inactive | TRPC6 act confirm inactive
CCCCN(C)C1=Nc2cccc3cccc1c23	TRPC6 inhibitor -7.52 | HEK293 MPD ctr-2 -194.0% | HEK293 MPD ctr 2-2 inactive | TRPC4 ctr mod -42.0% | TRPC4 ctr inh 2 69.0% | TRPC6 block conf 56.5% | TRPC6 act confirm inactive
Cn1c(=O)n(C)c2cc(NC(=O)c3ccc(F)cc3)ccc21	none
CCn1ccnc1CN1CCC(n2nccc2NC(=O)CCc2ccccc2)CC1	none
CC1=C(C(=O)Nc2cccc(F)c2)C(c2ccsc2)C2=C(CC(C)(C)CC2=O)N1 (stereo not given)	none
O=C(CSCc1cnn(-c2ccccc2)c1-n1cccc1)NCc1ccccn1	TRPC6 inhibitor -6.3 | HEK293 MPD ctr-2 inactive | HEK293 MPD ctr 2-2 inactive | TRPC4 ctr mod 11% | TRPC4 ctr inh 2 inactive | TRPC6 block conf inactive
CC[N+](C)(CC)CCOC(=O)C(O)(c1ccccc1)C1CCCCC1 (stereo not given)	TRPC6 inhibitor -8.9 | TRPC4 sel inh 2 inactive | TRPC4 spec inactive | HEK293 MPD ctr 2-1 -33% | HEK293 MPD ctr-1 inactive | TRPC6 block conf 83% | TRPC6 act confirm inactive
Cc1noc(NS(=O)(=O)c2ccc(NC(=O)COc3ccc(Cl)cc3Cl)cc2)c1C	TRPC6 inhibitor -5.8 | HEK293 MPD ctr-2 inactive | HEK293 MPD ctr 2-2 inactive | TRPC4 ctr mod inactive | TRPC4 ctr inh 2 inactive | TRPC6 block conf inactive | TRPC6 act confirm inactive
CC1CCCN(S(=O)(=O)c2ccc(S(=O)(=O)N3CCC4(CC3)OCCO4)cc2)C1 (stereo not given)	none
COc1ccc(/C=N\NC(=O)c2sccc2C)cc1Cn1nc(C)cc1C	none
CSc1ccc2c(c1)N(CCC1CCCCN1C)c1ccccc1S2 (stereo not given)	TRPC6 inhibitor -6.01 | HEK293 MPD ctr-2 inactive | HEK293 MPD ctr 2-2 59.0% | TRPC4 ctr mod inactive | TRPC4 ctr inh 2 85.0% | TRPC6 block conf 67.0% | TRPC6 act confirm inactive
CCn1ncc(C2=NOC(C(=O)Nc3cnn(C45CC6CC(CC(C6)C4)C5)c3)C2)c1C (stereo not given)	TRPC6 activator 19 | HEK293 MPD ctr-2 inactive | HEK293 MPD ctr 2-2 inactive | TRPC4 ctr mod inactive | TRPC4 ctr inh 2 inactive | TRPC6 act confirm 126%
Cc1ccc2ccc3cccnc3c2n1	TRPC6 inhibitor -5.8 | HEK293 MPD ctr-2 -248% | HEK293 MPD ctr 2-2 inactive | TRPC4 ctr mod -36% | TRPC4 ctr inh 2 inactive | TRPC6 block conf 44% | TRPC6 act confirm inactive
Cc1cccc(-c2cc3nc(C)cc(NCCCN(C)C)n3n2)c1	TRPC4 potent 13, TRPC6 inhibitor -7.2 | HEK293 MPD ctr-2 -194% | HEK293 MPD ctr 2-2 74% | TRPC4 ctr mod -40% | TRPC4 ctr inh 2 60% | TRPC6 block conf 56% | TRPC6 act confirm inactive
CC(C)NC(=O)c1cnc(Sc2ncc(C(F)(F)F)cc2Cl)n1C	TRPC6 inhibitor -5.7 | HEK293 MPD ctr-2 inactive | HEK293 MPD ctr 2-2 inactive | TRPC4 ctr mod inactive | TRPC4 ctr inh 2 inactive | TRPC6 block conf inactive | TRPC6 act confirm inactive
O=C(Nc1nc2ccccc2[nH]1)c1cccs1	none
CCN(CC)S(=O)(=O)c1ccc(N2CCCC2)c(NC(=O)C2=COCCO2)c1	none
N#Cc1ccc(C(=O)Nc2nnc(-c3cccs3)o2)cc1	none
C[n+]1ccccc1COc1ccc(C(C)(C)C)cc1	TRPC6 inhibitor -5.1 | HEK293 MPD ctr-2 inactive | HEK293 MPD ctr 2-2 inactive | TRPC4 ctr mod inactive | TRPC4 ctr inh 2 inactive | TRPC6 block conf inactive | TRPC6 act confirm inactive
O=C(NCc1ccccc1)C1CCCN(S(=O)(=O)c2cccc3nonc23)C1 (stereo not given)	none
CC(C)(C)c1ccc(S(=O)(=O)N2CCC(CO)(CC3CCCCO3)CC2)cc1 (stereo not given)	TRPC6 inhibitor -5.82 | HEK293 MPD ctr-2 inactive | HEK293 MPD ctr 2-2 inactive | TRPC4 ctr mod 17.0% | TRPC4 ctr inh 2 inactive | TRPC6 block conf inactive
CCOc1cc(C(=O)O/N=C(\N)c2ccccn2)cc(OCC)c1OCC	none
N#Cc1ccccc1NS(=O)(=O)c1cc2c3c(c1)CCC(=O)N3CCC2	none
